Screening results: PubChem BioAssay, several laboratories
Rows were chosen to be rich in hits. Some 1.9% of all compounds tested hit in one or more screens of this group.
MT stabilize HCS = stabilizes microtubules in HeLa cells; HeLa tubulin immunostaining HCS, 24 h; share of cells brighter than vehicle mean+2SD; % tubulin-high responders, % at 10 µM; 0.83% of 200,000 active;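 active = plate Z-score above 3 for both tubulin-high and condensed-nucleus cell shares, with cell loss under 80%, at 10 µM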;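 note: anti alpha tubulin signal scored within the nucleus-defined area of each cell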
Autophagy HCS = autophagy modulation, high-content screen; MEF GFP-LC3 puncta imaging; test concentration mostly 10 µM; calls only at 10 µM (by protocol); 0.98% of 190,000 active;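 active = percentage of spot-positive cells more than 3 SD above its plate mean, without a fluorescence outlier flag or 80% toxicity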
Ins promoter up = MIN6 insulin promoter up-regulation. AID 1625. z-score at 5 µM. 0.3% of 190,000 active. MIN6 insulin promoter-GFP reporter, high-content imaging; active compounds read high;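 active = z-score above 3 at 5 µM with at least 500 cells counted in the well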
bCat nuc transl = beta-catenin nuclear translocation modulation; HeLa beta-catenin nuclear translocation, immunofluorescence imaging; nuclear translocation activity, % at 5 µM; 0.3% of 190,000 active; AID 1665;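 active = nuclear translocation activity above 50% at 5 µM, with a well cell count of 50 or more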;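 note: per-cell ratio of nuclear to cytoplasmic median beta-catenin stain intensity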
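Assay system: human HeLa cells, native beta-catenin; doses: 5 µM primary, 0.02–20 µM confirmation; incubation: compound treatment 24 h, 37°C, 5% CO2; technique: fluorescence imaging of beta-catenin antibody stain plus DAPI; measure: % activation, nuclear-to-cytoplasmic median beta-catenin signal ratio per cell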
Each line names hits and unclear results; the compound was inactive in the other large screens.

COc1ccc(C(=O)Nc2nc3cc4c(cc3s2)OCCO4)c(OC)c1	none (no result: MT stabilize HCS, Autophagy HCS)
CCCCCCc1cc2cc(C(=O)Nc3ccc(OC)cc3)c(=O)oc2cc1O	Autophagy HCS active
NN1C(=O)/C(=C\c2ccco2)SC1=S	none (no result: MT stabilize HCS, Autophagy HCS)
CCN1/C(=C/c2ccc3ccccc3[n+]2CC)C=Cc2ccccc21	Autophagy HCS active, Ins promoter up inconclusive (no result: bCat nuc transl)
Cc1ccc(-c2c3c(=O)n(C)c(=O)n(C)c3c3nnc4ccccc4n23)cc1	none (no result: Ins promoter up, bCat nuc transl)
Cc1ccc2[nH]c(=O)c(CN(CCO)C(=O)N(C)C)cc2c1	none (no result: Ins promoter up, bCat nuc transl)
FC(F)(F)c1ccc(/C=N/N2CCN(Cc3cccc4ccccc34)CC2)cc1	none
COc1c(C(=O)Nc2ccc(Cc3ccncc3)cc2)ccc2ccccc12	none
CCCN1CCC(=NNc2ccc(S(=O)(=O)N3CCOCC3)cc2[N+](=O)[O-])CC1	MT stabilize HCS 14, bCat nuc transl 120 (no result: Ins promoter up)
Cc1nc(NC(=O)c2ccc(Cl)cc2)sc1Cc1ccc2c(c1)OCO2	MT stabilize HCS 13 (no result: bCat nuc transl)
N#CC1=C(N)NC(SCc2ccccc2)=C(C#N)C12CCCCC2	MT stabilize HCS 30, bCat nuc transl 58
Cc1ccc(N(CCC(=O)NC(C)(C)C)S(=O)(=O)c2ccc(C)cc2)cc1	Autophagy HCS active
CCc1ccc(N/C(SC)=C(/C#N)C(N)=O)cc1	none
CCOc1ccc(Nc2nc(NCC3CCCO3)c3ccccc3n2)cc1 (stereo not drawn)	Autophagy HCS active, Ins promoter up inconclusive
CCc1ccc2c(c1)C1(NN=C(c3ccc(C)cc3)S1)C(=O)N2 (stereo not drawn)	Ins promoter up inconclusive
O=C(Cc1ccc(-n2cccc2)cc1)NCc1cccs1	MT stabilize HCS 29, bCat nuc transl 165
CC(NC(=O)/C(C#N)=C/c1ccco1)c1ccccc1 (stereo not drawn)	none (no result: MT stabilize HCS, Autophagy HCS)
COc1cccc(-n2nc(C#N)c(Cl)cc2=O)c1	Autophagy HCS active
Cc1c(Cc2ccc3c(c2)OCO3)sc(NC(=O)c2ccccc2)c1C(N)=O	none
CCOC(=O)/C=c1\s/c(=C\c2c(OC)ccc3ccccc23)c(=O)n1CC(=O)NCC1CCCO1 (stereo not drawn)	bCat nuc transl 190
COCCOC(=O)c1[nH]c2c(c1C)C(=O)CC(c1ccc(F)cc1)C2 (stereo not drawn)	MT stabilize HCS 22, bCat nuc transl 78
Cc1ccccc1C(=O)c1c[nH]c(C(=O)N2CCN(c3ccccc3F)CC2)c1	none
Cc1ccc2cc(C#N)c(SCc3nnc(-c4ccccc4[N+](=O)[O-])o3)nc2c1	Autophagy HCS active
CCOc1ccc(N(CC(=O)NCC2CCCO2)C(=O)CCC(=O)Nc2nccs2)cc1 (stereo not drawn)	none
O=C(/C=C/c1ccccc1Cl)Nn1cnc2ccccc2c1=O	none
Cc1ccc(CSc2nnc(-c3ccncc3)n2N)cc1	none (no result: MT stabilize HCS, Autophagy HCS)
CCCCC(=O)c1ccc(O)cc1O	Autophagy HCS active (no result: Ins promoter up, bCat nuc transl)
COc1ccc(C(=O)NC(=S)NNC(=O)CNC(=O)C2CCCCC2)cc1	none
CCOc1cc(-c2c(C#N)c(N)nc3c2CCCC3C)ccc1O (stereo not drawn)	MT stabilize HCS 23 (no result: bCat nuc transl)
COc1ccc(N2CCN(/C(=N\S(=O)(=O)c3ccccc3)Nc3nc(C)cc(C)n3)CC2)cc1	Autophagy HCS active
COc1ccc(C2C(CC(=O)O)=C(O)C(=O)N2c2ccccc2)cc1 (stereo not drawn)	none
N#C/C(=C\C1=C(N2CCOCC2)C(=C/c2cccc([N+](=O)[O-])c2)/CC1)C(=O)Nc1ccccc1F	Autophagy HCS active, Ins promoter up 3.1
COC(=O)c1[nH]c2c(c1C)C(=O)CC(c1cccs1)C2 (stereo not drawn)	MT stabilize HCS 16, Autophagy HCS active
Cc1ccc(CNC(=O)CSCc2ccc(F)cc2)cc1	none (no result: Ins promoter up)
CCO[C@H]1OC(C(=O)NCc2ccccc2)=C[C@@H](c2ccccc2)[C@@H]1CCCO	none
Cc1cc(N/N=C/c2ccc(O)cc2O)nc(-c2ccccc2O)n1	Autophagy HCS active
COc1cccc(-c2nnc3sc(-c4ccc(C)cc4)nn23)c1	MT stabilize HCS 33, bCat nuc transl 68
CC1CC(=O)C2=C(C1)OC(N)=C(C#N)C2c1coc2ccccc2c1=O (stereo not drawn)	Ins promoter up 3
COc1ccc(CC(=O)n2[nH]c(=O)cc(C)c2=O)cc1OC	none (no result: MT stabilize HCS, Autophagy HCS)
CCN(CC)c1ccc2cc(-c3nnc(-c4ccncc4)o3)c(=O)oc2c1	Autophagy HCS active, Ins promoter up 4.4 (no result: bCat nuc transl)
Nc1cc2c(cc1C(=O)c1cccc(Br)c1)OCCO2	MT stabilize HCS 16
COc1ccc(C2=NOC(C(=O)Nc3cccnc3Cl)C2)cc1 (stereo not drawn)	Autophagy HCS active
CC(=O)C1=C(C)NC(SCSc2ccccc2)=C(C#N)C1c1cccnc1 (stereo not drawn)	none
Cc1ccc(NC(=O)CC2COc3ccccc3O2)cc1 (stereo not drawn)	none
COc1ccc(C(C)=O)cc1COc1nc(C)nc2ccccc12	MT stabilize HCS 15
Cc1cc(=O)oc2cc(OCC(=O)N3c4ccccc4CC3C)ccc12 (stereo not drawn)	MT stabilize HCS 51
